{"source": "ChEMBL document CHEMBL1158729", "about": "“Antioxidant phenolic glycosides from Moricandia arvensis” (J Nat Prod, 2005)", "format_in_all_cases": "functional", "key": {"[1]": {"assay": "Antioxidant activity assessed as ABTS radical scavenging activity after 15 mins by TEAC method", "outline": "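ABTS radical cation formed from 7 mM ABTS with potassium persulfate (2.4 mM final), held 16 h dark at room temperature, then diluted with water to A734 0.700 ± 0.03. Samples in H2O-EtOH at 5-8 concentrations (0 to 20 µM final). A734 decrease read at 1, 2, 5, 10, 15 min, triplicate, with solvent blanks. Expressed as mM Trolox equivalent to 1.0 mM or 1 mg/mL sample.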"}, "[2]": {"assay": "Antioxidant activity assessed as reduction of […]/ferricyanide complex after 20 mins", "outline": "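Samples (0.02-1.0 mg) in water, mixed with […] phosphate buffer pH 6.6 and 1% potassium ferricyanide, 20 min at 50 °C. Reaction stopped with 10% TCA, centrifuged, and supernatant mixed with water and 0.1% FeCl3. A700 read against blank. Means of three independent samples fitted by linear regression. IC50 taken as the concentration giving an absorbance change of 0.50. α-Tocopherol and quercetin used as standards.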"}, "[3]": {"test_system": "Radical scavenging activity", "assay": "Antioxidant activity assessed as DPPH radical scavenging activity at 15 ug/mL after 30 to 45 mins", "outline": "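Sample added to freshly prepared 0.004% DPPH in MeOH (final-volume ratio 50:950 µL), vortexed 15 s. Absorbance at 515 nm read at room temperature after 30-45 min, once steady state was reached. Triplicate. % inhibition = (1 − As/A0) × 100 against control. α-Tocopherol and quercetin used as standards.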"}}, "note": "The source made the active and inactive calls. No cut-off for these calls is given here.", "data": [{"smiles": "COC(=O)/C=C/c1cc(O)cc(O[C@@H]2O[C@H](CO)[C@@H](O)[C@H](O)[C@H]2O)c1", "values": [{"measurement": "Trolox equivalent antioxidant capacity (TEAC)", "setting": "[1]", "result": 0.35, "unit": "mM"}, {"measurement": "IC50", "setting": "[2]", "result": 630.8, "unit": "µg/mL"}]}, {"smiles": "O=C(O[C@@H]1O[C@H](CO)[C@@H](O)[C@H](O)[C@H]1O)c1ccc(O[C@@H]2O[C@H](CO)[C@@H](O)[C@H](O)[C@H]2O)cc1", "values": [{"measurement": "Trolox equivalent antioxidant capacity (TEAC)", "setting": "[1]", "result": 0.28, "unit": "mM"}, {"measurement": "IC50", "setting": "[2]", "result": 735.4, "unit": "µg/mL"}]}, {"smiles": "COC(=O)/C=C/c1ccc(O[C@@H]2O[C@H](CO)[C@@H](O)[C@H](O)[C@H]2O)c(O)c1", "values": [{"measurement": "Trolox equivalent antioxidant capacity (TEAC)", "setting": "[1]", "result": 0.89, "unit": "mM"}, {"measurement": "IC50", "setting": "[2]", "result": 486.2, "unit": "µg/mL"}]}, {"smiles": "O=c1c(O)c(-c2ccc(O)c(O)c2)oc2cc(O)cc(O)c12", "note": "[QUERCETIN]", "values": [{"measurement": "Activity", "setting": "[1]", "result": 4.26, "unit": "mM"}, {"measurement": "Activity", "setting": "[3]", "result": 87, "unit": "%"}, {"measurement": "IC50", "setting": "[2]", "result": 24.4, "unit": "µg/mL"}]}, {"smiles": "O=C(O[C@@H]1O[C@H](CO)[C@@H](O)[C@H](O)[C@H]1O)c1ccc(O)cc1", "values": [{"measurement": "Activity", "setting": "[1]", "result": "inactive"}, {"measurement": "Activity", "setting": "[2]", "result": "inactive"}]}, {"smiles": "O=C(/C=C/c1ccc(O)c(O)c1)O[C@@H]1O[C@H](CO)[C@@H](O)[C@H](O)[C@H]1O", "values": [{"measurement": "Trolox equivalent antioxidant capacity (TEAC)", "setting": "[1]", "result": 1.91, "unit": "mM"}, {"measurement": "Activity", "setting": "[3]", "result": 72, "unit": "%"}, {"measurement": "IC50", "setting": "[2]", "result": 33.5, "unit": "µg/mL"}]}, {"smiles": "OC[C@H]1O[C@@H](OCCc2ccccc2)[C@H](O)[C@@H](O)[C@@H]1O", "values": [{"measurement": "Activity", "setting": "[1]", "result": "inactive"}, {"measurement": "Activity", "setting": "[2]", "result": "inactive"}]}, {"smiles": "C[C@@H]1O[C@@H](Oc2cc(O)c3c(=O)c(O[C@@H]4O[C@H](CO)[C@@H](O)[C@H](O)[C@H]4O)c(-c4ccc(O[C@@H]5O[C@H](CO)[C@@H](O)[C@H](O)[C@H]5O)c(O)c4)oc3c2)[C@H](O)[C@H](O)[C@H]1O", "note": "[MORICANDIN]", "values": [{"measurement": "Trolox equivalent antioxidant capacity (TEAC)", "setting": "[1]", "result": 1.23, "unit": "mM"}, {"measurement": "Activity", "setting": "[3]", "result": 60, "unit": "%"}, {"measurement": "IC50", "setting": "[2]", "result": 48.1, "unit": "µg/mL"}]}, {"smiles": "Cc1c(C)c2c(c(C)c1O)CC[C@@](C)(CCC[C@H](C)CCC[C@H](C)CCCC(C)C)O2", "note": "[ALPHA-TOCOPHEROL]", "values": [{"measurement": "Activity", "setting": "[3]", "result": 87, "unit": "%"}, {"measurement": "IC50", "setting": "[2]", "result": 106.9, "unit": "µg/mL"}]}, {"smiles": "O=C(/C=C/c1ccc(O[C@@H]2O[C@H](CO)[C@@H](O)[C@H](O)[C@H]2O)c(O)c1)O[C@@H]1O[C@H](CO)[C@@H](O)[C@H](O)[C@H]1O", "values": [{"measurement": "Trolox equivalent antioxidant capacity (TEAC)", "setting": "[1]", "result": 1.06, "unit": "mM"}, {"measurement": "IC50", "setting": "[2]", "result": 95.9, "unit": "µg/mL"}]}]}
